Measured values as given in ChEMBL document CHEMBL4043093, “2-Oxo-3, 4-dihydropyrimido[4, 5-d]pyrimidinyl derivatives as new irreversible pan fibroblast growth factor receptor (FGFR) inhibitors” (Eur J Med Chem, 2017).

Key:
[1] = system: Receptor-type tyrosine-protein kinase FLT3 (Homo sapiens), P36888 [D835Y]; experiment: Inhibition of human partial length FLT3 D835Y mutant (Q580 to Y969 residues) expressed in Escherichia coli BL21 assessed as residual activity at 1000 nM after 30 mins by Kinomescan method relative to control
Summary of the method: (§1)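 KINOMEscan binding panel of 456 kinases, with the test compound at a single concentration of 1 µM. Read-out is Percent Control.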

[2] = biological target: CDK4/Cyclin D3 (Homo sapiens) (UniProt P11802+P30281); experiment: Inhibition of wild-type human full length CDK4/cyclinD3 (M1 to E303 residues) expressed in HEK293 cells assessed as residual activity at 1000 nM after 30 mins by Kinomescan method relative to control; type: cell-based
Summary of the method: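 Single-point screen at a fixed 1 µM, run within a 456-kinase DiscoveRx KINOMEscan panel. Each kinase's read-out is Percent Control, i.e. signal relative to a control without compound. Hits were scored by a Percent Control < 35 cut-off, and an S(35) selectivity score was calculated across the non-mutant kinases.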

[3] = system: Phosphatidylinositol 4,5-bisphosphate 3-kinase catalytic subunit alpha isoform (Homo sapiens), P42336 [E545K]; experiment: Inhibition of human partial length PIK3CA E545K mutant (R108 to N1068 residues) expressed in HEK293 cells assessed as residual activity at 1000 nM after 30 mins by Kinomescan method relative to control; type: cell-based; summary of the method: as §1
[4] = biological target: Serine/threonine-protein kinase DCLK3 (Homo sapiens) (UniProt Q9C098); experiment: Inhibition of wild-type human partial length DCAMKL3 (E140 to V628 residues) expressed in Escherichia coli BL21 assessed as residual activity at 1000 nM after 30 mins by Kinomescan method relative to control
[5] = biological target: Ribosomal protein S6 kinase alpha-6 (Homo sapiens) (UniProt Q9UK32); experiment: Inhibition of wild-type human partial length C-terminal RSK4 kinase domain 2 (I401 to Y711 residues) expressed in Escherichia coli BL21 assessed as residual activity at 1000 nM after 30 mins by Kinomescan method relative to control
[6] = biological target: Receptor-interacting serine/threonine-protein kinase 4 (Homo sapiens) (UniProt P57078); experiment: Inhibition of wild-type human partial length RIPK4 (M1 to V303 residues) expressed in HEK293 cells assessed as residual activity at 1000 nM after 30 mins by Kinomescan method relative to control; type: cell-based
[7] = biological target: Dual specificity testis-specific protein kinase 1 (Homo sapiens) (UniProt Q15569); experiment: Inhibition of wild-type human full length TESK1 (R37 to S626 residues) expressed in Escherichia coli BL21 assessed as residual activity at 1000 nM after 30 mins by Kinomescan method relative to control
[8] = biological target: MAP kinase-activated protein kinase 5 (Homo sapiens) (UniProt Q8IW41); experiment: Inhibition of wild-type human partial length MAPKAPK5 (M1 to D322 residues) expressed in HEK293 cells assessed as residual activity at 1000 nM after 30 mins by Kinomescan method relative to control; type: cell-based
[9] = biological target: Serine/threonine-protein kinase NLK (Homo sapiens) (UniProt Q9UBE8); experiment: Inhibition of wild-type human full length NLK (M13 to E527 residues) expressed in Escherichia coli BL21 assessed as residual activity at 1000 nM after 30 mins by Kinomescan method relative to control
Summary of the method: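 Single-concentration screen at 1 µM across a 456-kinase KINOMEscan panel. The read-out is Percent Control for each kinase.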

[10] = biological target: Serine/threonine-protein kinase PLK4 (Homo sapiens) (UniProt O00444); experiment: Inhibition of wild-type human partial length PLK4 (M1 to S273 residues) expressed in HEK293 cells assessed as residual activity at 1000 nM after 30 mins by Kinomescan method relative to control; type: cell-based
[11] = biological target: Phosphatidylinositol 4,5-bisphosphate 3-kinase catalytic subunit delta isoform (Homo sapiens) (UniProt O00329); experiment: Inhibition of wild-type human partial length PIK3CD (R108 to Q1044 residues) expressed in HEK293 cells assessed as residual activity at 1000 nM after 30 mins by Kinomescan method relative to control; type: cell-based
[12] = biological target: Protein kinase C eta type (Homo sapiens) (UniProt P24723); experiment: Inhibition of wild-type human partial length PRKCH (S324 to P683 residues) expressed in Escherichia coli BL21 assessed as residual activity at 1000 nM after 30 mins by Kinomescan method relative to control
[13] = biological target: Angiopoietin-1 receptor (Homo sapiens) (UniProt Q02763); experiment: Inhibition of wild-type human partial length TIE2 (N804 to T1112 residues) expressed in Escherichia coli BL21 assessed as residual activity at 1000 nM after 30 mins by Kinomescan method relative to control
[14] = biological target: Mitogen-activated protein kinase 15 (Homo sapiens) (UniProt Q8TD08); experiment: Inhibition of wild-type human partial length ERK8 (M1 to P437 residues) expressed in Escherichia coli BL21 assessed as residual activity at 1000 nM after 30 mins by Kinomescan method relative to control
[15] = biological target: Ephrin type-B receptor 2 (Homo sapiens) (UniProt P29323); experiment: Inhibition of wild-type human partial length EPHB2 (I597 to L902 residues) expressed in Escherichia coli BL21 assessed as residual activity at 1000 nM after 30 mins by Kinomescan method relative to control
[16] = biological target: Cyclin-dependent kinase 13 (Homo sapiens) (UniProt Q14004); experiment: Inhibition of wild-type human partial length CDC2L5 (H675 to S1054 residues) expressed in HEK293 cells assessed as residual activity at 1000 nM after 30 mins by Kinomescan method relative to control; type: cell-based
[17] = biological target: Serine/threonine-protein kinase 32B (Homo sapiens) (UniProt Q9NY57); experiment: Inhibition of wild-type human full length YANK2 (M1 to S414 residues) expressed in Escherichia coli BL21 assessed as residual activity at 1000 nM after 30 mins by Kinomescan method relative to control
[18] = biological target: Phosphatidylinositol 4-phosphate 3-kinase C2 domain-containing subunit beta (Homo sapiens) (UniProt O00750); experiment: Inhibition of wild-type human partial length PIK3C2B (M1 to L1634 residues) expressed in HEK293 cells assessed as residual activity at 1000 nM after 30 mins by Kinomescan method relative to control; type: cell-based
[19] = system: Epidermal growth factor receptor (Homo sapiens), P00533 [L858R]; experiment: Inhibition of human partial length EGFR L858R mutant (R669 to V1011 residues) expressed in Escherichia coli BL21 assessed as residual activity at 1000 nM after 30 mins by Kinomescan method relative to control; summary of the method: as §1
[20] = biological target: Calcium/calmodulin-dependent protein kinase type IV (Homo sapiens) (UniProt Q16566); experiment: Inhibition of wild-type human partial length CAMK4 (A22 to A322 residues) expressed in Escherichia coli BL21 assessed as residual activity at 1000 nM after 30 mins by Kinomescan method relative to control
[21] = biological target: Dual specificity mitogen-activated protein kinase kinase 5 (Homo sapiens) (UniProt Q13163); experiment: Inhibition of wild-type human partial length MEK5 (L98 to P448 residues) expressed in HEK293 cells assessed as residual activity at 1000 nM after 30 mins by Kinomescan method relative to control; type: cell-based
Chain of Dual specificity mitogen-activated protein kinase kinase 5 (Homo sapiens) (Q13163 whole entry, the tested form may be a part): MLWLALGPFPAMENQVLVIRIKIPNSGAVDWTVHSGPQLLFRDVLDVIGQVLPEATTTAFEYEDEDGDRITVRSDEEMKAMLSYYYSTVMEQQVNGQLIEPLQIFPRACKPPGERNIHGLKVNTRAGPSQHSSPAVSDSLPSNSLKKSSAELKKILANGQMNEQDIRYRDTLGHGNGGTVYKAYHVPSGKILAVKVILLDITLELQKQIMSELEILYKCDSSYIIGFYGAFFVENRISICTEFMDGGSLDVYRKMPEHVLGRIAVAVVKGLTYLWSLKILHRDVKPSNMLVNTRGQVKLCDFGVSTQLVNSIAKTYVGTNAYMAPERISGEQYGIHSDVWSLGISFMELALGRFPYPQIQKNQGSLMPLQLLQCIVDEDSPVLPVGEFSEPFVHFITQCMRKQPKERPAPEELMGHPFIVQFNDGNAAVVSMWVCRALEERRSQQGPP

Chain of Ephrin type-B receptor 2 (Homo sapiens) (P29323 whole entry, the tested form may be a part): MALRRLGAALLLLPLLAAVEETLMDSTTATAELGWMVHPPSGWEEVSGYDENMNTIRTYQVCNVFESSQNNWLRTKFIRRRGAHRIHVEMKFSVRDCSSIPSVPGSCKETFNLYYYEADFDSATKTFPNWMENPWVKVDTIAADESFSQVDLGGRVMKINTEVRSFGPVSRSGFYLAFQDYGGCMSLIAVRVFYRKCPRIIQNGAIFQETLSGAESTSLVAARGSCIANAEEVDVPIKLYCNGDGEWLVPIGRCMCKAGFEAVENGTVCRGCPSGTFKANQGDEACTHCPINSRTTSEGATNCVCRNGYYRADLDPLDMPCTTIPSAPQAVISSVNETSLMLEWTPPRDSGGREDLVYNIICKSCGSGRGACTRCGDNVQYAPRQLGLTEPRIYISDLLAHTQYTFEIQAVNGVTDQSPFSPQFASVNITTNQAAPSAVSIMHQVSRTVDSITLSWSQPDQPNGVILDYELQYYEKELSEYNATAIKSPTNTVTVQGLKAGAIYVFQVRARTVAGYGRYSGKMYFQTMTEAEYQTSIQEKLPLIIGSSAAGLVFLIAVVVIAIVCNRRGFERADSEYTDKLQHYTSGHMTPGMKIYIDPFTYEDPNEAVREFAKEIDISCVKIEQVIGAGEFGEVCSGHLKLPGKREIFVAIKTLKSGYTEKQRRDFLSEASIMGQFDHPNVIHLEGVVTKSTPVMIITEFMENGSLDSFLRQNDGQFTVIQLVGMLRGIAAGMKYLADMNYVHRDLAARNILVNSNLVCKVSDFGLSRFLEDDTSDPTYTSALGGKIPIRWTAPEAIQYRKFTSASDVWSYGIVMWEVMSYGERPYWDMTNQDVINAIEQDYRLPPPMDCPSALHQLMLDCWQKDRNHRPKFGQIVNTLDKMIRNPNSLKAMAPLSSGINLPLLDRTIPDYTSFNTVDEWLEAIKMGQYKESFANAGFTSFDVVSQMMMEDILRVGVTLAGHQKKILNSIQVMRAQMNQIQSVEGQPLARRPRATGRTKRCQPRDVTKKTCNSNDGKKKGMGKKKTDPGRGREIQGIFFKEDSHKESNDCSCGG
Chain of Phosphatidylinositol 4,5-bisphosphate 3-kinase catalytic subunit alpha isoform (Homo sapiens), P42336 [E545K] (P42336 whole entry E545K, the tested form may be a part, canonical isoform): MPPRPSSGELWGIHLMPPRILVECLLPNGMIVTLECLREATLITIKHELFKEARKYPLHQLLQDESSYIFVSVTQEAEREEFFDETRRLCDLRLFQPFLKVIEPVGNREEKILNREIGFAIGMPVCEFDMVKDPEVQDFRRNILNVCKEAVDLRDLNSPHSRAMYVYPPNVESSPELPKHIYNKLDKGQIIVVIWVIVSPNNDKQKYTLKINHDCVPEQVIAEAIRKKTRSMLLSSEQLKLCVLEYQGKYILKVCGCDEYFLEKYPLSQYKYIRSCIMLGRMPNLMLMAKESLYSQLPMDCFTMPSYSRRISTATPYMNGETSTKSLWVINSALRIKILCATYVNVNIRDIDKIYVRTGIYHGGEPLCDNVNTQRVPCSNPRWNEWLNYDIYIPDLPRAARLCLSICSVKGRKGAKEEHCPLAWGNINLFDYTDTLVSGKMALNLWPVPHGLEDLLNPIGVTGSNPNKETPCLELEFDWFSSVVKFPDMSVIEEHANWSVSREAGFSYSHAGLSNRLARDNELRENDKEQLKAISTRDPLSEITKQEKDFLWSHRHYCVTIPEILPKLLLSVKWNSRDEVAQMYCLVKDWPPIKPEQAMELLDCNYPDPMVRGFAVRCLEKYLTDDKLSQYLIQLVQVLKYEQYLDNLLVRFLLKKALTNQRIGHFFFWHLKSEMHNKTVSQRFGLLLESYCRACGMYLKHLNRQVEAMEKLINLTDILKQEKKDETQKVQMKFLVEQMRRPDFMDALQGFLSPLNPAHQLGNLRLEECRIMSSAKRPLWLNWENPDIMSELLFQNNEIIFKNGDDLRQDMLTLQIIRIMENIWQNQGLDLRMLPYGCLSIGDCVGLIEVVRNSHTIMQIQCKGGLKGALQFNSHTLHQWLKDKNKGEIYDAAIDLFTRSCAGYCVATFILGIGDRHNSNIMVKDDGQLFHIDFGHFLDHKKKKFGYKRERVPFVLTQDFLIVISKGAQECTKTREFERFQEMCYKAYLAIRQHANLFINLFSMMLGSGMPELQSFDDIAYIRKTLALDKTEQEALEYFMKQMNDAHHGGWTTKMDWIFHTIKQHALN
Chain of Phosphatidylinositol 4,5-bisphosphate 3-kinase catalytic subunit delta isoform (Homo sapiens) (O00329 whole entry, the tested form may be a part, canonical isoform): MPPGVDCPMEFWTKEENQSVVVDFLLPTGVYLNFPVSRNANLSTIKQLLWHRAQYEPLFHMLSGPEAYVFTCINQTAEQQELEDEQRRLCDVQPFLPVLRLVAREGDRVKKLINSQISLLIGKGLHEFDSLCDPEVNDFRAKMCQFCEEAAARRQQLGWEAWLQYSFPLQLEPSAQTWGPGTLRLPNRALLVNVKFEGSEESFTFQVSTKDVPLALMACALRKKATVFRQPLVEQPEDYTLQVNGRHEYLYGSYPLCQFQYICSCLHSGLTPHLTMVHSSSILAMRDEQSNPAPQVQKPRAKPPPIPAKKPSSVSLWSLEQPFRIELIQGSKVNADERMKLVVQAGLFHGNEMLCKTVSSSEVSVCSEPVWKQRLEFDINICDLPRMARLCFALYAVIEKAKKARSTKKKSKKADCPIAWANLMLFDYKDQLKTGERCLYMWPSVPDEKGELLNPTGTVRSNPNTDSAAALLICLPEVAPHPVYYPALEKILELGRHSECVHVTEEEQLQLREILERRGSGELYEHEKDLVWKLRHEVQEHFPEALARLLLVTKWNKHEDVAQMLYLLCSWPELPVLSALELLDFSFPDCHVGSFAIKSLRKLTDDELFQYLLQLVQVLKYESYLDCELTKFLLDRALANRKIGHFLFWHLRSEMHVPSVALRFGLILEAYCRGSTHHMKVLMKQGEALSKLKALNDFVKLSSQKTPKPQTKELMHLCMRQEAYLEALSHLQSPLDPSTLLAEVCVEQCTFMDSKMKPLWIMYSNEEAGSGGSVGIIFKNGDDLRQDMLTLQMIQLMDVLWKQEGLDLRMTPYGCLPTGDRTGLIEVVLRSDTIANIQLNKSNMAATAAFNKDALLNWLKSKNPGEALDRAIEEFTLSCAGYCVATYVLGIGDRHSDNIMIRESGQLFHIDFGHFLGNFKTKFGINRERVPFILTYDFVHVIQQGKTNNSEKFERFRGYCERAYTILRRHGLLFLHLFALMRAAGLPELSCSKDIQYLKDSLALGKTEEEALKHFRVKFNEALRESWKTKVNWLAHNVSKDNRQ
Chain of Angiopoietin-1 receptor (Homo sapiens) (Q02763 whole entry, the tested form may be a part): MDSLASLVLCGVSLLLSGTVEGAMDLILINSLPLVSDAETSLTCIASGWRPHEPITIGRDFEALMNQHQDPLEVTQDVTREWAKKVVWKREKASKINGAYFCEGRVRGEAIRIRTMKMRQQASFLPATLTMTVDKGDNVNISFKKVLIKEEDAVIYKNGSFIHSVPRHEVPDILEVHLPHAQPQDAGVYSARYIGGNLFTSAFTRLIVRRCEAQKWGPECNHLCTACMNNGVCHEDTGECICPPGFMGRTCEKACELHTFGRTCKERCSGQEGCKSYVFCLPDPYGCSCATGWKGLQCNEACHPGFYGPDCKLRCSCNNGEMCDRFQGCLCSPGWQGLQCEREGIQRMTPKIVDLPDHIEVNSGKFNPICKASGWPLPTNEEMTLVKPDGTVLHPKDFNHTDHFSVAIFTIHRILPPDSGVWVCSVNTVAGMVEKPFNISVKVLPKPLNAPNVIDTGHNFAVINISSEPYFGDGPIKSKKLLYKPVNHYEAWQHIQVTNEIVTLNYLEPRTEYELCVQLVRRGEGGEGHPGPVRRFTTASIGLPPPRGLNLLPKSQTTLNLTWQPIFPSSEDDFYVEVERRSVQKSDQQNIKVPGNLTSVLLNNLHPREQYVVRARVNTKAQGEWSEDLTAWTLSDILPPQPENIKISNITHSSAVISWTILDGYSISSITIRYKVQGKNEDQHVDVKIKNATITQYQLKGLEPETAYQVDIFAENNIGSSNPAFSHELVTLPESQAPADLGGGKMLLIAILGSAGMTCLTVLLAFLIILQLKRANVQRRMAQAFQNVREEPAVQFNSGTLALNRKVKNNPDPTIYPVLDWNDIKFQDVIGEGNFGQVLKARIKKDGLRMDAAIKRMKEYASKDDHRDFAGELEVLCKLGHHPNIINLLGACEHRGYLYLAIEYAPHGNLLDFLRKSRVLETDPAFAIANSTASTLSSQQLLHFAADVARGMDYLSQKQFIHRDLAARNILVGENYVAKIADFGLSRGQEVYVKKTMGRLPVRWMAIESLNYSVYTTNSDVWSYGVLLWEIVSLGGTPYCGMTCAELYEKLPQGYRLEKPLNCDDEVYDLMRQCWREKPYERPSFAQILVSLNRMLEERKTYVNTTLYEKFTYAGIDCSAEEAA

COc1cc(OC)c(Cl)c(N2Cc3cnc(Nc4ccc(F)cc4)nc3N(C3CCN(C(=O)/C=C/CN(C)C)CC3)C2=O)c1Cl
Activity [1]: 83%
Activity [2]: 100%
Activity [3]: 99%
Activity [4]: 81%
Activity [5]: 94%
Activity [6]: 100%
Activity [7]: 82%
Activity [8]: 100%
Activity [9]: 98%
Activity [10]: 100%
Activity [11]: 93%
Activity [12]: 91%
Activity [13]: 26%
Activity [14]: 100%
Activity [15]: 99%
Activity [16]: 100%
Activity [17]: 83%
Activity [18]: 89%
Activity [19]: 90%
Activity [20]: 96%
Activity [21]: 90%
